According to ChEMBL document CHEMBL1124219, “Inhibition of porcine pepsin by two substrate analogues containing statine. The effect of histidine at the P2 subsite on the inhibition of aspartic proteinases” (J Med Chem, 1988):
*1 amine or outer side, *2 acyl side, *3 side chain or, on linkers, in order; H or OH if unused. Where a SMILES comes first, the peptide text is derived from it. [ ]: non-standard residue; d: D form. The star is where a group is joined. ξ: configuration not given here. Sta(3ξ) = CC(C)C[C@H](N[*:1])C(O)CC(=O)[*:2]; X1 = CC(C)CC(N[*:1])C(O)CC(C(=O)[*:2])C(C)C; Sta = CC(C)C[C@H](N)[C@@H](O)CC(=O)O; NMeH = CN[C@@H](Cc1c[nH]cn1)C(=O)O; NHCH2(2-pyridyl) = c1ccc(CN*)nc1; Isobutyryl = CC(C)C(=O)*; Boc = CC(C)(C)OC(=O)*

Experiments:
Cathepsin D [1] = molecular target: T1, Cathepsin D (Bos taurus, UniProt P80209); assay: Inhibition of bovine cathepsin D at pH 3.1
T1 sequence (P80209 whole entry): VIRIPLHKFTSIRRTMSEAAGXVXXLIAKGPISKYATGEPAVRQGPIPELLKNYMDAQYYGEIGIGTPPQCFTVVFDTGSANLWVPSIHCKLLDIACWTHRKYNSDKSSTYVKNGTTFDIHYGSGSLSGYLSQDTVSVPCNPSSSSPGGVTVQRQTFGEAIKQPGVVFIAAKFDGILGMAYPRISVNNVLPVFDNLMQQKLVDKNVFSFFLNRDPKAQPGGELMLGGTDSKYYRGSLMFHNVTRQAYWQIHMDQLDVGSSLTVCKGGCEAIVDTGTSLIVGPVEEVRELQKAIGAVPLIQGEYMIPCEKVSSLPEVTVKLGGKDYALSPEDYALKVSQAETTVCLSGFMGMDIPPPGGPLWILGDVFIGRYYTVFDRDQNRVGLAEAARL

Pepsin A [2] = molecular target: T2, Pepsin A (Sus scrofa, UniProt P00791); assay: Inhibition of porcine pepsin at pH 1.9
Renin [3] = molecular target: T3, Renin (Homo sapiens, UniProt P00797); assay: Inhibition of human renin at pH 6.0
T3 sequence (P00797 whole entry): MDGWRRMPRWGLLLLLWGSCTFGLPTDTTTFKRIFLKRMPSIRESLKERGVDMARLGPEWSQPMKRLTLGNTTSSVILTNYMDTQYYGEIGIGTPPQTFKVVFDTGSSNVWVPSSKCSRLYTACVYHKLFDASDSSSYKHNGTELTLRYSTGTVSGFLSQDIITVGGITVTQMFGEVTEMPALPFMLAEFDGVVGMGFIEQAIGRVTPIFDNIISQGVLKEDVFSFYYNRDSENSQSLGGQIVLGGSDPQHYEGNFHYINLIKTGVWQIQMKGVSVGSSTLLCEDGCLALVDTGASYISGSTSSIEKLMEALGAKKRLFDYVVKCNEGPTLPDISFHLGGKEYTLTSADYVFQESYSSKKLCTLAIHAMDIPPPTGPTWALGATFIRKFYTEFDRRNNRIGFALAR

Pepsin A [4] = molecular target: T2, Pepsin A; assay: Inhibition of porcine pepsin at pH 4.0
In short: (§1)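 Hydrolysis was followed as the absorbance drop at 290 nm over the first 5–10% of reaction. Percent activity was plotted against inhibitor concentration to give IC50, and Ki = (IC50 − 0.5Et)/(1 + S/Km).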

Renin [5] = molecular target: T3, Renin; assay: Inhibition of human renin at pH 7.4
Renin [6] = molecular target: T3, Renin; assay: Inhibition of human renin at pH 7.0
Pepsin A [7] = molecular target: T2, Pepsin A; assay: Inhibition of porcine pepsin at pH 2.0
Pepsin A [8] = molecular target: T2, Pepsin A; assay: Inhibition of porcine pepsin at pH 4; in short: as §1
Cathepsin D [9] = molecular target: T1, Cathepsin D; assay: Inhibition of bovine cathepsin D at pH 3.2
Pepsin A [10] = molecular target: T4, Pepsin A (Homo sapiens, UniProt P0DJD9); assay: Inhibition of human pepsin at pH 3.1
Pepsin A [11] = molecular target: T4, Pepsin A; assay: Inhibition of human pepsin at pH 2.0
Cathepsin D [12] = molecular target: T1, Cathepsin D; assay: Inhibition of bovine cathepsin D at pH 3.3(no inhibition)
Pepsin A [13] = molecular target: T2, Pepsin A; assay: Inhibition of porcine pepsin at pH 4.0 (time-dependent inhibition, T1/2>30 s)

T2 sequence (P00791 whole entry): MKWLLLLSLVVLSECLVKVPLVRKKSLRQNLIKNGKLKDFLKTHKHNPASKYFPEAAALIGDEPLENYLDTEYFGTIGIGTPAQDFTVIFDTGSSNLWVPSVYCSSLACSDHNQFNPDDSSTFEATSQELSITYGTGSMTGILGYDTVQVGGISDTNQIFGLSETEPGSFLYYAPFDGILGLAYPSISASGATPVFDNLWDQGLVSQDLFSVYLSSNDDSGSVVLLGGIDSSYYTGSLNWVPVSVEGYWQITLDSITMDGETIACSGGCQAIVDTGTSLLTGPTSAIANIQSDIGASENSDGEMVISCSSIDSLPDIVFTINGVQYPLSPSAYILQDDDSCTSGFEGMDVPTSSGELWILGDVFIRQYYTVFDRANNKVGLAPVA
T4 sequence (P0DJD9 whole entry): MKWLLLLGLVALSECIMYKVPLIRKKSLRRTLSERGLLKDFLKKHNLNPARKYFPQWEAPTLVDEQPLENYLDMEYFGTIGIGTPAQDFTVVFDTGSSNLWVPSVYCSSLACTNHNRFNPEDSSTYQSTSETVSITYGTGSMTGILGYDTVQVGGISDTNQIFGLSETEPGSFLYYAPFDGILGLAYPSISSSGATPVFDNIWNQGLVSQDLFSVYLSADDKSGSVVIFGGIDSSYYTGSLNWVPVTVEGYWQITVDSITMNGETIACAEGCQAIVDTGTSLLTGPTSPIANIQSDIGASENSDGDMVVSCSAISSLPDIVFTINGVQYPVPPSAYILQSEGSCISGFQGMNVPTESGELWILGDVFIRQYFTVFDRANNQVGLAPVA

Ki (Pepsin A [4]) | Ki (Renin [5]) | IC50 (Pepsin A [7]) | further results | Structure (SMILES)
 |  |  | IC50 (Cathepsin D [1]): > 100 µM; IC50 (Pepsin A [2]): > 100 µM; IC50 (Renin [3]): 7 nM | CC(C)CC(NC(=O)CCc1ccccc1)SCC(O)C(CC1CCCCC1)NC(=O)[C@H](Cc1cnc[nH]1)NC(=O)[C@H](Cc1ccccc1)NC(=O)OC(C)(C)C (stereo not given in full)
< 1 nM | 9 nM |  |  | COC(=O)[C@H](Cc1ccccc1)NC(=O)[C@H](CC(C)C)NC(=O)CC(O)[C@H](CC(C)C)NC(=O)CCCNC(=O)[C@H](Cc1ccccc1)NC(=O)[C@@H]1CCCN1C(=O)CCCN (stereo not given in full)
 |  |  | IC50 (Renin [3]): 1.4 nM; IC50 (Renin [6]): 10 nM | CC[C@H](C)[C@H](NC(=O)C(F)(F)C(=O)C(CC(C)C)NC(=O)[C@H](Cc1c[nH]cn1)NC(=O)[C@H](Cc1ccccc1)NC(=O)OC(C)(C)C)C(=O)NCc1ccccn1 (stereo not given in full)
 |  | 60 nM |  | COC(=O)CC(O)[C@H](CC(C)C)NC(=O)[C@H](C)NC(=O)CC(O)[C@H](CC(C)C)NC(=O)[C@@H](NC(=O)[C@H](Cc1ccccc1)NC(=O)OCc1ccccc1)C(C)C (stereo not given in full)
 |  |  | Ki (Pepsin A [8]): 150 nM | COC(=O)[C@H](Cc1ccccc1)NC(=O)[C@H](C)NC(=O)C[C@H](O)[C@H](CC(C)C)NC(=O)[C@H](Cc1c[nH]cn1)NC(=O)CNC(=O)[C@@H](N)Cc1ccccc1 (H-FGH[Sta]AF-OMe)
 |  | 1300 nM |  | COC(=O)CC(O)[C@H](CC(C)C)NC(=O)[C@H](C)NC(=O)CC(O)[C@H](CC(C)C)NC(=O)[C@H](Cc1cnc[nH]1)NC(=O)[C@H](Cc1ccccc1)NC(=O)OC(C)(C)C (stereo in doubt; 15)
67 nM | 1100 nM |  |  | COC(=O)[C@H](Cc1ccccc1)NC(=O)[C@H](CC(C)C)NC(=O)CC(O)[C@H](CC(C)C)NC(=O)[C@H](Cc1c[nH]cn1)NC(=O)COC(=O)C(C)(C)C (stereo not given in full)
 |  | 850 nM | IC50 (Renin [3]): 5.5 nM | COC(=O)CC(O)[C@H](CC(C)C)NC(=O)[C@H](C)NC(=O)CC(O)[C@H](CC(C)C)NC(=O)[C@H](Cc1c[nH]cn1)NC(=O)[C@H](Cc1c[nH]c2ccccc12)NC(=O)OC(C)(C)C (stereo not given in full)
34 nM | 8 nM |  |  | CC(C)C[C@H](NC(=O)CC(O)[C@H](CC(C)C)NC(=O)[C@H](Cc1c[nH]cn1)NC(=O)[C@H](Cc1ccccc1)NC(=O)[C@@H]1CCCN1C(=O)[C@@H](N)Cc1c[nH]cn1)C(=O)N[C@@H](Cc1ccccc1)C(N)=O (stereo not given in full) (H-HPFH[Sta(3ξ)]LF-NH2)
12 nM | 1700 nM |  |  | COC(=O)[C@H](Cc1ccccc1)NC(=O)[C@H](CC(C)C)NC(=O)CC(O)[C@H](CC(C)C)NC(=O)[C@H](CC(C)C)NC(=O)COC(=O)C(C)(C)C (stereo not given in full)
 |  | 14 nM | IC50 (Renin [3]): 3.5 nM | COC(=O)CC(O)[C@H](CC(C)C)NC(=O)[C@H](C)NC(=O)CC(O)[C@H](CC(C)C)NC(=O)[C@H](Cc1ccccc1)NC(=O)[C@H](Cc1ccccc1)NC(=O)OC(C)(C)C (stereo not given in full)
 |  | 6800 nM | IC50 (Cathepsin D [9]): 6.3 µM; IC50 (Renin [3]): 0.26 nM | CC[C@H](C)[C@H](NC(=O)C(CC(O)C(CC(C)C)NC(=O)[C@H](Cc1c[nH]cn1)N(C)C(=O)[C@H](Cc1ccccc1)NC(=O)[C@@H]1CCCN1C(=O)OC(C)(C)C)C(C)C)C(=O)NCc1ccccn1 (stereo not given in full) (Boc-PF[NMeH][X1]I-{NHCH2(2-pyridyl)})
 |  |  | IC50 (Cathepsin D [1]): 40 µM; IC50 (Pepsin A [10]): 60 µM; IC50 (Cathepsin D [9]): 1.7 µM; IC50 (Pepsin A [11]): 42 µM | CC[C@H](C)[C@H](NC(=O)C(F)(F)C(=O)[C@H](CC(C)C)NC(=O)[C@H](Cc1c[nH]cn1)NC(=O)[C@H](Cc1ccccc1)NC(=O)OC(C)(C)C)C(=O)NCc1ccccn1
23 nM | 16 nM |  |  | CC(C)C[C@H](NC(=O)CC(O)[C@H](CC(C)C)NC(=O)[C@H](Cc1c[nH]cn1)NC(=O)[C@H](Cc1ccccc1)NC(=O)[C@@H]1CCCN1C(=O)[C@H](Cc1c[nH]cn1)NC(=O)C(C)C)C(=O)N[C@@H](Cc1ccccc1)C(N)=O (stereo not given in full) (Isobutyryl-HPFH[Sta(3ξ)]LF-NH2)
 |  | 1300 nM |  | COC(=O)CC(O)[C@H](CC(C)C)NC(=O)[C@H](C)NC(=O)CC(O)[C@H](CC(C)C)NC(=O)[C@H](Cc1cnc[nH]1)NC(=O)[C@H](Cc1ccccc1)NC(=O)OC(C)(C)C (stereo in doubt; 17)
 |  |  | IC50 (Cathepsin D [12]): > 700 µM; IC50 (Renin [6]): 10 nM | CC[C@H](C)[C@H](NC(=O)[C@@H](NC[C@H](CC(C)C)NC(=O)[C@H](Cc1c[nH]cn1)NC(=O)[C@H](Cc1ccccc1)NC(=O)[C@@H]1CCCN1C(=O)[C@H](Cc1c[nH]cn1)NC(=O)[C@@H]1CCCN1)C(C)C)C(=O)N[C@@H](Cc1c[nH]cn1)C(=O)N[C@@H](CCCCN)C(=O)O
4 nM | 99 nM |  |  | CC(C)C[C@H](NC(=O)CC(O)[C@H](CC(C)C)NC(=O)[C@H](C)NC(=O)[C@H](Cc1ccccc1)NC(=O)[C@@H]1CCCN1C(=O)[C@H](Cc1c[nH]cn1)NC(=O)C(C)C)C(=O)N[C@@H](Cc1ccccc1)C(N)=O (stereo not given in full) (Isobutyryl-HPFA[Sta(3ξ)]LF-NH2)
 |  |  | Ki (Pepsin A [13]): < 1 nM | COC(=O)[C@H](Cc1ccccc1)NC(=O)[C@H](C)NC(=O)C[C@H](O)[C@H](CC(C)C)NC(=O)[C@@H](NC(=O)CNC(=O)[C@@H](N)Cc1ccccc1)C(C)C (H-FGV[Sta]AF-OMe)
